Test [1] relates to Canis familiaris. The experiment in a line: Diuretic activity was measured after oral administration in conscious water loaded dogs at 20 mg/kg after 1 hr. Type of test: functional, Canis lupus familiaris, Urine. The method, boiled down:
(§1)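 Male mongrel dogs (20–25 kg) were given 20 mL/kg tap water by gavage about 15 h before drug, with water ad libitum overnight. On the test day they received 4 mL/kg tap water hourly for 7 h, and the bladder was emptied at each interval. Drug was gavaged in the 4 mL/kg water load after the third urine sample, with Tween 80 added when it was poorly soluble. Urinary Na+ was measured by flame photometry as the mean excretory rate (μequiv/kg) per interval per animal. Each dog was its own control, using the hour before dosing.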

Test [2] has as its system Mus musculus. Put plainly: The diuretic activity was measured after oral administration in saline loaded mice at 64 mg/kg after 5 hr. Type of test: functional, Urine. The method, boiled down:
(§2)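 Mice were dosed orally with drug in 1% saline at 10 mL/kg, at 4 or 64 mg/kg, alongside a vehicle control. There were 10 mice per group, housed 5 per metabolic cage. Pooled urine was analysed for sodium by flame photometry and expressed as mean mequiv/kg/5 h.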

Test [3] concerns Mus musculus. Put plainly: The diuretic activity of compound was measured after oral administration in saline loaded mice at 8 mg/kg after 5h; micro equiv of Na+/kg. Type of test: functional, Urine.
Test [4] deals with Mus musculus. The experiment in a line: The diuretic activity of compound was measured after oral administration in saline loaded mice at 4 mg/kg after 5h. Type of test: functional, Urine. In outline: as §2
For test [5], the system named is Mus musculus. Put plainly: The diuretic activity of compound was measured after oral administration in saline loaded mice at 64 mg/kg after 5h. Type of test: functional, Urine. The method, boiled down: as §2
Test [6] has as its system Canis familiaris. The experiment in a line: The diuretic activity of compound was measured after oral administration in conscious water loaded dogs at 5 mg/kg after 4 hr; Micro equiv of Na+/kg. Type of test: functional, Canis lupus familiaris, Urine. The method, boiled down:
as §1

In test [7] the test system is Canis familiaris. The experiment in a line: The diuretic activity of compound was measured after oral administration in conscious water loaded dogs at 5 mg/kg after 5h; Micro equiv of Na+/kg. Type of test: functional, Canis lupus familiaris, Urine. The method, boiled down: as §1
For test [8], the system named is Canis familiaris. The experiment in a line: The diuretic activity of compound was measured after oral administration in conscious water loaded dogs at 5 mg/kg after 6 h; Micro equiv of Na+/kg. Type of test: functional, Canis lupus familiaris, Urine. In outline:
as §1

The subject of test [9] is Canis familiaris. The experiment in a line: The diuretic activity of compound was measured after oral administration in conscious water loaded dogs at 5 mg/kg after 7h; Micro equiv of Na+/kg. Type of test: functional, Canis lupus familiaris, Urine. In outline:
as §1

Test [10] relates to Canis familiaris. Put plainly: The diuretic activity of compound was measured after oral administration in conscious water loaded dogs at 5 mg/kg after 1 hr; Micro equiv of Na+/kg. Type of test: functional, Canis lupus familiaris, Urine. The method, boiled down: as §1
In test [11] the test system is Canis familiaris. The experiment in a line: The diuretic activity of compound was measured after oral administration in conscious water loaded dogs at 5 mg/kg after 2 hr; Micro equiv of Na+/kg. Type of test: functional, Canis lupus familiaris, Urine. In outline:
as §1

For test [12], the system named is Canis familiaris. Put plainly: The diuretic activity of compound was measured after oral administration in conscious water loaded dogs at 5 mg/kg after 3 hr; Micro equiv of Na+/kg. Type of test: functional, Canis lupus familiaris, Urine. The method, boiled down: as §1
Test [13] deals with Mus musculus. Put plainly: The diuretic activity was measured after oral administration in saline loaded mice at 4 mg/kg after 5 hr. It is filed as functional, Urine. In outline:
as §2

In test [14] the test system is Canis familiaris. Put plainly: Diuretic activity was measured after oral administration in conscious water loaded dogs at 5 mg/kg after 1 hr. Type of test: functional, Canis lupus familiaris, Urine. In outline: as §1
The subject of test [15] is Canis familiaris. Put plainly: Diuretic activity was measured after oral administration in conscious water loaded dogs at 10 mg/kg after 2 hr.

With `Cc1c(OCC(=O)O)ccc2c(-c3ccccc3F)noc12`, the Oral diuretic activity in test [1] is 478.9 u equiv of [Na+] kg-1 hr-1; in test [2], 7.24 m equiv [Na+] 5hr-1kg-1; in test [3] it was 1.86 m equiv [Na+] 5hr-1kg-1.
As to `O=C(O)COc1ccc2c(-c3cccc[n+]3[O-])noc2c1Cl`, the values for the Oral diuretic activity in test [1], in test [4] and in [5] were 116.6 u equiv of [Na+] kg-1 hr-1, 0.5 m equiv [Na+] 5hr-1kg-1 and 1 m equiv [Na+] 5hr-1kg-1, respectively.
Turning to `O=C(O)COc1ccc2c(-c3ccccc3F)noc2c1Cl`, the Oral diuretic activity in [6] was 503.7 u equiv of [Na+] kg-1; in test [7], 458.2 u equiv of [Na+] kg-1; in test [8], 241.7 u equiv of [Na+] kg-1; in [9] it was 146.2 u equiv of [Na+] kg-1; in test [1] it was 1267.5 u equiv of [Na+] kg-1 hr-1; in test [10], 48.6 u equiv of [Na+] kg-1. In addition, the Oral diuretic activity is 499.4 u equiv of [Na+] kg-1 in test [11], 727 u equiv of [Na+] kg-1 in test [12], 3.5 m equiv [Na+] 5hr-1kg-1 in test [13] and 10 m equiv [Na+] 5hr-1kg-1 in [2].
With `O=C(O)COc1ccc2c(-c3c(F)cccc3F)noc2c1Cl`, the Oral diuretic activity in [6] was 431.8 u equiv of [Na+] kg-1; in test [7] it was 397 u equiv of [Na+] kg-1; in test [8], 342.6 u equiv of [Na+] kg-1; in test [9], 190 u equiv of [Na+] kg-1; in test [1], 1081.4 u equiv of [Na+] kg-1 hr-1; in [10], 108.4 u equiv of [Na+] kg-1. The Oral diuretic activity is 98.9 u equiv of [Na+] kg-1 in test [11], 257.2 u equiv of [Na+] kg-1 in test [12], 5.3 m equiv [Na+] 5hr-1kg-1 in [13] and 10.4 m equiv [Na+] 5hr-1kg-1 in test [2].
Regarding `C=C(CC)C(=O)c1ccc(OCC(=O)O)c(Cl)c1Cl` [ETHACRYNIC ACID], the Oral diuretic activity is 703 µequiv [Na+] kg-1 hr-1 in test [1], 1.09 m equiv [Na+] 5hr-1kg-1 in test [4] and 4.14 m equiv [Na+] 5hr-1kg-1 in test [5].
In the case of `NS(=O)(=O)c1cc(C(=O)O)c(NCc2ccco2)cc1Cl` [FUROSEMIDE], the Oral diuretic activity in test [6] is 333.9 u equiv of [Na+] kg-1; in test [7] it was 144.1 u equiv of [Na+] kg-1; in [8], 40.4 u equiv of [Na+] kg-1; in test [14] it was 1311.5 u equiv of [Na+] kg-1 hr-1; in test [10], 1207 u equiv of [Na+] kg-1; in [11] it was 1311.5 u equiv of [Na+] kg-1. The Oral diuretic activity in test [12] is 763.6 u equiv of [Na+] kg-1; in test [13], 1.93 m equiv [Na+] 5hr-1kg-1; in [2] it was 7.96 m equiv [Na+] 5hr-1kg-1.
With `CC1(c2ccccc2)Cc2cc(OCC(=O)O)c(Cl)c(Cl)c2C1=O` (stereo unspecified) [INDACRINONE], the Oral diuretic activity in test [13] was 2.1 m equiv [Na+] 5hr-1kg-1; in test [2], 7.6 m equiv [Na+] 5hr-1kg-1; in [15] it was 1141.4 u equiv of [Na+] kg-1 hr-1.
